According to ChEMBL document CHEMBL3286091, “Novel N-linked aminopiperidine-based gyrase inhibitors with improved hERG and in vivo efficacy against Mycobacterium tuberculosis” (J Med Chem, 2014):
Converted amounts (≈) assume the structure as drawn. The source made the active and inactive calls. No cut-off for these calls is given here.

What was measured:
[1] = test system: Mycobacterium tuberculosis; assay: Antimycobacterial activity against Mycobacterium tuberculosis infected in aminobenzotriazole-pretreated BALB/c mouse acute tuberculosis model assessed as reduction in bacterial burden at 80 to 160 mg/kg, po bid for 20 days; assay type: functional, organism-based
In short: (§1)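 Aerosol-infected BALB/c mice in BSL3, three per group. Treatment began 3 days (acute) or 4 weeks (chronic) after infection. ABT 100 mg/kg po in water was given 2 h before oral gavage of compound in 5% dextrose (pH 4−5 with acetic acid), 10 mL/kg, twice daily at 8 h intervals. Courses were 20 days (7 days/week) or 8 weeks (6 days/week). Lung homogenates were plated on 7H11 for cfu.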

[2] = test system: Mycobacterium tuberculosis; assay: Antimycobacterial activity against Mycobacterium tuberculosis infected in aminobenzotriazole-pretreated BALB/c mouse chronic tuberculosis model assessed as reduction in log10CFU at 240 mg/kg, po bid for 20 days; assay type: functional, organism-based; parameters: dose 240 mg/kg; in short: as §1
[3] = Fraction unbound in aminobenzotriazole-pretreated BALB/c mouse plasma infected with Mycobacterium tuberculosis by LC-MS/MS analysis; assay type: ADME, cell-free
[4] = Apparent permeability from basolateral to apical side in human Caco2 cells; assay type: ADME, cell-based; details: Caco-2
[5] = test system: Mycobacterium tuberculosis; assay: Bactericidal activity against Mycobacterium tuberculosis infected in human THP1 cells at 1 ug/ml for 7 days; assay type: functional, THP-1
In short: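 Adherent THP-1 macrophages infected with Mtb were exposed to compound at 1 μg/mL for 7 days at 37 °C. Kill was expressed as log reduction versus the untreated control.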

[6] = test system: Mycobacterium tuberculosis; assay: Antimycobacterial activity against wild-type Mycobacterium tuberculosis H37Rv ATCC 27294 after 16 to 18 days by BACTEC 7H12B microdilution method; assay type: functional
[7] = target: DNA gyrase subunit A/DNA gyrase subunit B (Mycobacterium tuberculosis (strain ATCC 25618 / H37Rv), UniProt P9WG45+P9WG47); assay: Inhibition of Mycobacterium tuberculosis H37Rv DNA gyrase holoenzyme-mediated supercoiling of pBR322 DNA after 90 mins by agarose gel electrophoresis
DNA gyrase subunit A/DNA gyrase subunit B, sequence (P9WG45 whole entry): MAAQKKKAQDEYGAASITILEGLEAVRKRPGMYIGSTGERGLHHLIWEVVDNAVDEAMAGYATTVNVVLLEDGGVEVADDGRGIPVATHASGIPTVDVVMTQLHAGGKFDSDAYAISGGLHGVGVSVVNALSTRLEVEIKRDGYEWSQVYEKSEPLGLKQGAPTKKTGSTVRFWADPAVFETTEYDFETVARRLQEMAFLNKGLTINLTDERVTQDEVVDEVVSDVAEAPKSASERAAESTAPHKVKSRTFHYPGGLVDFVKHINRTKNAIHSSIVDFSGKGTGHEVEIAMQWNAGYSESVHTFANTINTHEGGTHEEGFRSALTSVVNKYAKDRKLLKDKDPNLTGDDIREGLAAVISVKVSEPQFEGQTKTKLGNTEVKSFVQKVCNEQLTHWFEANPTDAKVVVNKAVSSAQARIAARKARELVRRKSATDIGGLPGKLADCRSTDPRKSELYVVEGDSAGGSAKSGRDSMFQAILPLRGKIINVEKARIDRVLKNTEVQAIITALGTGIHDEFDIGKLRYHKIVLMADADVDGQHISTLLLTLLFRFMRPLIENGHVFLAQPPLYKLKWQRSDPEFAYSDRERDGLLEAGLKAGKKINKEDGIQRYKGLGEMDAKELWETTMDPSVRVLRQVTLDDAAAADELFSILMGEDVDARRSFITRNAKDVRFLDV
DNA gyrase subunit A/DNA gyrase subunit B, sequence (P9WG47 whole entry): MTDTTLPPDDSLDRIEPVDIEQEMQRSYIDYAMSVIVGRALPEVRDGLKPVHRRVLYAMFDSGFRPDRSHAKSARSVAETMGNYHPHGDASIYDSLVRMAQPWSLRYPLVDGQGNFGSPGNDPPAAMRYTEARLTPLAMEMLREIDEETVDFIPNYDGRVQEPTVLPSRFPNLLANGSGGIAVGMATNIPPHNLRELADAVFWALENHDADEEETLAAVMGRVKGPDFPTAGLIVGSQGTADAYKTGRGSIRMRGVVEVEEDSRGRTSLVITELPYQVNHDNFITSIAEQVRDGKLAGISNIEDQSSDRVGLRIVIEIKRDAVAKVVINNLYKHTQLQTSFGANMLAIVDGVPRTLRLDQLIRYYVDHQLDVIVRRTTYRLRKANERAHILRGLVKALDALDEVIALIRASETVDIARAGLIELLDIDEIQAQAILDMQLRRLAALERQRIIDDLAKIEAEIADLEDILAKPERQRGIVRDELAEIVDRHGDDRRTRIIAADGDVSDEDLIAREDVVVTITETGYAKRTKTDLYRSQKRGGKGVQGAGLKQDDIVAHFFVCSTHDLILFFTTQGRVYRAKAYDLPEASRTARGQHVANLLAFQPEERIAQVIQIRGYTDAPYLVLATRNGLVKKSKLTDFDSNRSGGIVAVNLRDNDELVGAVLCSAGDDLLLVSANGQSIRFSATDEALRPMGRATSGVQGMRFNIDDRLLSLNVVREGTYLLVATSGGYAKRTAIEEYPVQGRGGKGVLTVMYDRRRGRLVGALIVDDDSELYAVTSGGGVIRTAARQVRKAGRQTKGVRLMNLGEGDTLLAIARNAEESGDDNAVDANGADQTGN

Mus musculus [8] = assay: fT>MIC in BALB/c mouse infected with Mycobacterium tuberculosis at 160 mg/kg, po
In short: (§2)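 PK was measured in infected, ABT-pretreated mice during efficacy dosing (oral, 5% dextrose pH 4−5) on day 18 or 19. Saphenous blood was taken at 5, 15 and 30 min and 1, 2, 4 and 6 h. Plasma was precipitated with acetonitrile and analysed by LC−MS/MS. AUC came from noncompartmental analysis; free AUC/MIC and %free T>MIC used the unbound fraction and MIC.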

[9] = Octanol-sodium phosphate buffer partition coefficient, log D of the compound at 10 mM at pH 7.4 by shake-flask method; assay type: physicochemical
[10] = Apparent permeability from apical to basolateral side in human Caco2 cells; assay type: ADME, cell-based; details: Caco-2
[11] = test system: Mycobacterium tuberculosis; assay: Bactericidal activity against Mycobacterium tuberculosis H37Rv at 0.01 to 2 ug/ml by time kill assay; assay type: functional, organism-based; details: TDE = time-dependent effect
In short: (§3)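 Time-kill in 7H9 broth with 0.2% glycerol, 0.05% Tween 80 and 10% ADC. Serial 2-fold dilutions were added to ~3 × 10^7 cfu/mL H37Rv at 37 °C. Aliquots were plated on 7H11 at days 0, 3, 7 and 10, and plates were incubated up to 28 days at 37 °C, 5% CO2, humidified. Results are given as log10 cfu per concentration.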

Mus musculus [12] = assay: fT>MIC in BALB/c mouse infected with Mycobacterium tuberculosis at 80 mg/kg, po; in short: as §2
[13] = test system: Mycobacterium tuberculosis; assay: Bactericidal activity against Mycobacterium tuberculosis H37Rv after 10 days by time kill assay; assay type: functional, organism-based; in short: as §3
[14] = test system: Mycobacterium tuberculosis; assay: Bactericidal activity against Mycobacterium tuberculosis H37Rv assessed as reduction in log10CFU at 0.01 to 2 ug/ml after 10 days by time kill assay; assay type: functional; in short: as §3
[15] = test system: Mycobacterium tuberculosis; assay: Antimycobacterial activity against Mycobacterium tuberculosis infected in aminobenzotriazole-pretreated BALB/c mouse acute tuberculosis model assessed as reduction in log10CFU at 160 mg/kg, po bid for 20 days; assay type: functional; in short: as §1
[16] = Oral bioavailability in rat at 40 mg/kg by LC-MS/MS analysis; assay type: ADME, organism-based; details: in vivo
In short: (§4)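 Rats were dosed with the 5% dextrose (pH 4−5) formulation, 5 mg/kg iv and 40 mg/kg po. Plasma was precipitated with acetonitrile and analysed by LC−MS/MS with a carbamazepine internal standard. Parameters were derived by noncompartmental analysis.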

[17] = Clearance in rat at 40 mg/kg, po and 5 mg/kg, iv by LC-MS/MS analysis; assay type: ADME, organism-based; details: in vivo; in short: as §4
[18] = Ratio of fAUC in aminobenzotriazole-pretreated Mycobacterium tuberculosis infected BALB/c mouse at 80 mg/kg, po to MIC for wild-type Mycobacterium tuberculosis H37Rv ATCC 27294; in short: as §2
Mus musculus [19] = assay: fT>MIC in BALB/c mouse infected with Mycobacterium tuberculosis at 20 mg/kg, po; in short: as §2
[20] = target: T1, DNA gyrase subunit A/DNA gyrase subunit B (Mycobacterium tuberculosis (strain ATCC 25618 / H37Rv)) (UniProt P9WG45+P9WG47); assay: Inhibition of Mycobacterium tuberculosis H37Rv DNA gyrase holoenzyme using pBR322 DNA as substrate assessed as single stranded nicked DNA level at 0.02 to 11 uM after 60 mins by cleavable complex assay relative to control; parameters: scale not given: the % may be the effect or the level left
In short: (§5)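 Reactions were started with DNA and run 60 min at 37 °C, then stopped with proteinase K/SDS for 1 h at 37 °C. Products were resolved on 0.8% agarose with ethidium for 16 h at 1 V/cm, and nicked, linear and supercoiled forms were quantified.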

[21] = target: T1, DNA gyrase subunit A/DNA gyrase subunit B (Mycobacterium tuberculosis (strain ATCC 25618 / H37Rv)); assay: Inhibition of Mycobacterium tuberculosis H37Rv DNA gyrase holoenzyme using pBR322 DNA as substrate assessed as intact DNA level at 0.02 to 11 uM after 60 mins by cleavable complex assay relative to control; parameters: scale not given: the % may be the effect or the level left; in short: as §5
[22] = target: T1, DNA gyrase subunit A/DNA gyrase subunit B (Mycobacterium tuberculosis (strain ATCC 25618 / H37Rv)); assay: Inhibition of Mycobacterium tuberculosis H37Rv DNA gyrase holoenzyme using pBR322 DNA as substrate assessed as increase in single-strand cleaved plasmid DNA level after 60 mins by cleavable complex assay relative to control; in short: as §5
[23] = Ratio of fAUC in aminobenzotriazole-pretreated Mycobacterium tuberculosis infected BALB/c mouse at 20 mg/kg, po to MIC for wild-type Mycobacterium tuberculosis H37Rv ATCC 27294; in short: as §2
[24] = test system: Mycobacterium tuberculosis; assay: Antimycobacterial activity against Mycobacterium tuberculosis infected in aminobenzotriazole-pretreated BALB/c mouse chronic tuberculosis model assessed as reduction in log10CFU at 40 to 80 mg/kg, po bid for 8 weeks; assay type: functional, organism-based; in short: as §1
[25] = target: Voltage-gated inwardly rectifying potassium channel KCNH2 (Homo sapiens, UniProt Q12809); assay: Inhibition of human ERG by patch clamp electrophysiological analysis
Voltage-gated inwardly rectifying potassium channel KCNH2, sequence (Q12809 whole entry): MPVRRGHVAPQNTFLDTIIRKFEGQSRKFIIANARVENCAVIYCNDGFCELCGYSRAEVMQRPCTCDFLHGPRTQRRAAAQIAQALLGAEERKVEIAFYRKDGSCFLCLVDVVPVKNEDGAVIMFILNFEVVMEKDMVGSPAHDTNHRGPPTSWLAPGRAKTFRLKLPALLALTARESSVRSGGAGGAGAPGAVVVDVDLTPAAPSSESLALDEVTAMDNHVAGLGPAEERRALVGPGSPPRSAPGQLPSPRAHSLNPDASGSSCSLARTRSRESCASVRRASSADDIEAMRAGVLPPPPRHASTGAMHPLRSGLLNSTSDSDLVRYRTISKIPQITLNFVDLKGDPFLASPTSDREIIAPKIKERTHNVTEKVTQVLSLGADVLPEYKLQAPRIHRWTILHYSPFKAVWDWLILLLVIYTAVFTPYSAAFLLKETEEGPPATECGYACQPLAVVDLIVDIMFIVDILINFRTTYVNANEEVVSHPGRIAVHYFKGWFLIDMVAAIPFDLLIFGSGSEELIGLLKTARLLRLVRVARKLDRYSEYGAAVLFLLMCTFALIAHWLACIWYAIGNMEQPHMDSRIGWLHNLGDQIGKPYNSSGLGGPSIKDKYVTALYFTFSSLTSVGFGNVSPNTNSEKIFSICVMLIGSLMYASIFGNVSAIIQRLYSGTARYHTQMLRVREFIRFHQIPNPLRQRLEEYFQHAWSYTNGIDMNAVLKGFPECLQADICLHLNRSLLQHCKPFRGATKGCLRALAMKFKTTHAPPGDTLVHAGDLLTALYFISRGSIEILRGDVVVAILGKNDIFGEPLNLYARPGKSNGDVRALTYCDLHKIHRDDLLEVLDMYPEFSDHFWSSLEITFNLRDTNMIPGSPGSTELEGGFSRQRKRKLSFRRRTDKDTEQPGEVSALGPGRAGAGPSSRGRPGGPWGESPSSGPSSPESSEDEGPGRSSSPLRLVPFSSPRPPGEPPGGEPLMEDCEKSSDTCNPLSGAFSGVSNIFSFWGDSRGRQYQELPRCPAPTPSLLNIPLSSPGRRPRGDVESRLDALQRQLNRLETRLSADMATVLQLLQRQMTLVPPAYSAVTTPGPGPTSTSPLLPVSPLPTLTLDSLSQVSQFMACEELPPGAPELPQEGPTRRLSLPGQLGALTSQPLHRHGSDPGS

[26] = test system: Mycobacterium tuberculosis; assay: Antimycobacterial activity against Mycobacterium tuberculosis infected in aminobenzotriazole-pretreated BALB/c mouse chronic tuberculosis model assessed as reduction in log10CFU at 40 to 80 mg/kg, po bid for 20 days; assay type: functional; details: dose mg/kg 40-80; in short: as §1

For COc1cnc2ccc(=O)n(CCN3CC[C@H](NCc4ccc5c(n4)NC(=O)CO5)[C@H](F)C3)c2c1, the Activity [1] was “Active”, the Activity [2] was “Active” and the fraction unbound [3] was 0.48. For the same compound, the Papp B→A [4] was 12.7 ×10⁻⁶ cm/s, the LCK [5] was 1.3 and the MIC [6] was 0.06 µg/mL (≈ 0.124 µM). The IC50 [7] was 170 nM, the “fT>MIC” value (Mus musculus [8]) was 83% and the logD at 10000 µM [9] was 0.82. The Papp A→B [10] was 3.4 ×10⁻⁶ cm/s.
For O=C1COc2ccc(CN[C@@H]3CCN(CCn4c(=O)ccc5ncc(F)cc54)C[C@@H]3F)nc2N1, the Activity [11] was “tde”, the Activity [1] was “Active” and the fraction unbound [3] was 0.32. For the same compound, the Papp B→A [4] was 11.2 ×10⁻⁶ cm/s, the “fT>MIC” value (Mus musculus [12]) was 70% and the Activity [13] was “Dose-dependent effect”. For the same compound, the LCK [5] was 1.3, the log10cfu [14] was greater than 3 and the MIC [6] was 0.13 µg/mL (≈ 0.276 µM). For the same compound, the IC50 [7] was 350 nM, the log10cfu [15] was 1.2 and the bioavailability [16] was 87%. The clearance [17] was 87 mL/min/kg, the logD at 10000 µM [9] was 0.47 and the Papp A→B [10] was 7.6 ×10⁻⁶ cm/s. The fAUC/MIC [18] was 129.
With COc1cnc2ccc(=O)n(CCN3CCC(NCc4cnc(C)c(C#N)c4)CC3)c2c1 the fraction unbound [3] was 0.23, the Papp B→A [4] was 8.3 ×10⁻⁶ cm/s and the “fT>MIC” value (Mus musculus [19]) was 58%. The Activity [20] was 70%, the Activity [21] was 10% and the inhibition [22] was “Dose-dependent effect”. For the same compound, the fAUC/MIC [23] was 54, the Activity [24] was “Active” and the MIC [6] was 0.06 µg/mL (≈ 0.139 µM). It also gave an IC50 [7] of 140 nM, a bioavailability [16] greater than 100% and an IC50 [25] of 50.6 µM. It also gave a clearance [17] of 32 mL/min/kg, a logD at 10000 µM [9] of 1.07 and a Papp A→B [10] of 10.5 ×10⁻⁶ cm/s. For the same compound, the log10cfu [26] was 0.5.
